Source: ChEMBL document CHEMBL5131571, “Design, Synthesis, and Evaluation of Lung-Retentive Prodrugs for Extending the Lung Tissue Retention of Inhaled Drugs” (J Med Chem, 2022)

What was measured:
[1] = Drug metabolism in rat lung homogenate assessed as piperidin-4-yl-2-hydroxy-2,2-diphenylacetate formation at 1500 ng/ml by MS/MS analysis; format: ADME, tissue-based; details: tissue homogenate
How it was run: (§1)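 Wistar Han rat lung homogenized, then diluted 1 in 4 by mass with water (pH 6.8). Incubated at nominal 1500 ng/mL, 37 °C. Breakdown followed over 1500 min by MS/MS against authenticated samples of prodrug, intermediate and parent.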

[2] = Drug metabolism in rat lung homogenate assessed as 1-(((S)-2-Amino-3,3-dimethylbutanoyl)oxy)ethyl-4-(2-hydroxy-2,2-diphenylacetoxy)piperidine-1-carboxylate Hydrochloride intermediate formation at 1500 ng/ml by MS/MS analysis; format: ADME, tissue-based; details: tissue homogenate; how it was run: as §1
[3] = Stability of compound in PBS at pH 7.4 assessed as half life by LC-MS analysis; format: physicochemical
How it was run: (§2)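 1000 ng/mL final (from 200 μg/mL D6-DMSO stock) in prewarmed matrix at 37 °C with continuous shaking, triplicate. Matrices: pH 6.5 or 7.4 phosphate buffer, 1 in 4 water-diluted Wistar Han lung homogenate (pH 6.8), or fresh rat blood. Timed aliquots quenched in MeCN with labetalol/reserpine internal standards. Half-life by MS, mean ± SD.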

[4] = Stability in Crl Wistar Han rat blood at pH 7.2 assessed as half life by mass spectroscopic analysis; format: ADME, tissue-based; how it was run: as §2
[5] = Stability of compound in PBS at pH 6.5 assessed as half life by LC-MS analysis; format: physicochemical; how it was run: as §2
[6] = Stability in Crl Wistar Han rat lung homogenate at pH 6.8 assessed as half life by mass spectroscopic analysis; format: ADME, tissue-based; how it was run: as §2
[7] = Plasma concentration in Crl Sprague-Dawley rat at 0.2 mg/kg, IT measured at 0.5 hrs by LC-MS/MS analysis; format: ADME, organism-based
How it was run: (§3)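 Male Sprague Dawley rats, n = 3 per time point, given a single intratracheal dose of 0.2 mg/kg at 1 mL/kg in 5% ethanol in pH 6.5 PBS. Serial blood into EDTA, centrifuged for plasma. At 24 h, lungs taken after CO2 euthanasia, rinsed, blotted, weighed, snap-frozen and homogenized. Methanol/acetonitrile protein precipitation with imipramine internal standard. Quantified by LC–MS/MS.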

[8] = Drug metabolism in rat lung homogenate assessed as 1-(((R)-2-amino-3,3-dimethylbutanoyl)oxy)ethyl 4-(2-hydroxy-2,2-diphenylacetoxy)piperidine-1-carboxylate intermediate formation at 1500 ng/ml by MS/MS analysis; format: ADME, tissue-based; details: tissue homogenate; how it was run: as §1
[9] = Protein binding to Crl Wistar Han rat lung homogenate assessed as free fraction by mass spectroscopic analysis; format: ADME, tissue-based
How it was run: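 Rapid equilibrium dialysis of spiked 1 in 4 Wistar Han rat lung homogenate (1000 ng/mL) against pH 6.5 PBS, 4 h, 37 °C, orbital shaking. Recovery and time-0/240 matrix controls included. Samples matrix-matched 1:1, MeCN precipitation with labetalol/reserpine internal standards, MS quantification. Triplicate, mean ± SD.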

[10] = Plasma concentration in Crl Sprague-Dawley rat at 0.2 mg/kg, IT measured at 0.25 hrs by LC-MS/MS analysis; format: ADME, organism-based; how it was run: as §3
[11] = Plasma concentration in Crl Sprague-Dawley rat at 0.2 mg/kg, IT measured at 1 hr by LC-MS/MS analysis; format: ADME, organism-based; how it was run: as §3
[12] = Plasma concentration in Crl Sprague-Dawley rat at 0.2 mg/kg, IT measured at 3 to 24 hrs by LC-MS/MS analysis; format: ADME, organism-based; details: in vivo, other, time 3-24 hrs; how it was run: as §3
[13] = Drug concentration in lung of Crl Sprague-Dawley rat at 0.2 mg/kg, IT measured at 24 hrs by LC-MS/MS analysis; format: ADME, organism-based; details: read-out: Ct; how it was run: as §3
[14] = Plasma concentration in Crl Sprague-Dawley rat at 0.2 mg/kg, IT measured at 2 hrs by LC-MS/MS analysis; format: ADME, organism-based; how it was run: as §3

SMILES: CC(OC(=O)[C@@H](NC(=O)[C@@H](N)CCCCN)C(C)(C)C)OC(=O)N1CCC(OC(=O)C(O)(c2ccccc2)c2ccccc2)CC1.Cl.Cl (stereo not given in full)
- Drug metabolism [1]: Metabolite_Detected
- Drug metabolism [2]: Metabolite_Detected

SMILES: CC(OC(=O)C[C@@H](N)CCCCN)OC(=O)N1CCC(OC(=O)C(O)(c2ccccc2)c2ccccc2)CC1.Cl.Cl (stereo not given in full)
- half-life [3]: 5.9 h
- half-life [4]: 0.3 h
- half-life [5]: 29.1 h
- half-life [6]: 3.1 h

SMILES: CC(OC(=O)[C@H](NC(=O)[C@@H](N)CCCCN)C(C)(C)C)OC(=O)N1CCC(OC(=O)C(O)(c2ccccc2)c2ccccc2)CC1.Cl.Cl (stereo not given in full)
- Drug metabolism [1]: Metabolite_Detected
- concentration at 0.5 h [7]: 1.63 ng/mL
- Drug metabolism [8]: Metabolite_Notdetected
- fraction unbound [9]: 0.005
- concentration at 0.25 h [10]: 2.03 ng/mL
- concentration at 1 h [11]: 2.1 ng/mL
- Cp [12]: 1 ng/mL
- concentration at 24 h [13]: 20000 ng/mL
- concentration at 2 h [14]: 1.25 ng/mL
